Measurements reported in ChEMBL document CHEMBL3588823, “Design, synthesis and biological evaluation of novel 5-oxo-2-thioxoimidazolidine derivatives as potent androgen receptor antagonists” (Eur J Med Chem, 2015).

What was measured:
[1] = target: T1, Androgen receptor (Homo sapiens, UniProt P10275); experiment: Antagonist activity at androgen receptor (unknown origin)
T1 sequence (P10275 whole entry): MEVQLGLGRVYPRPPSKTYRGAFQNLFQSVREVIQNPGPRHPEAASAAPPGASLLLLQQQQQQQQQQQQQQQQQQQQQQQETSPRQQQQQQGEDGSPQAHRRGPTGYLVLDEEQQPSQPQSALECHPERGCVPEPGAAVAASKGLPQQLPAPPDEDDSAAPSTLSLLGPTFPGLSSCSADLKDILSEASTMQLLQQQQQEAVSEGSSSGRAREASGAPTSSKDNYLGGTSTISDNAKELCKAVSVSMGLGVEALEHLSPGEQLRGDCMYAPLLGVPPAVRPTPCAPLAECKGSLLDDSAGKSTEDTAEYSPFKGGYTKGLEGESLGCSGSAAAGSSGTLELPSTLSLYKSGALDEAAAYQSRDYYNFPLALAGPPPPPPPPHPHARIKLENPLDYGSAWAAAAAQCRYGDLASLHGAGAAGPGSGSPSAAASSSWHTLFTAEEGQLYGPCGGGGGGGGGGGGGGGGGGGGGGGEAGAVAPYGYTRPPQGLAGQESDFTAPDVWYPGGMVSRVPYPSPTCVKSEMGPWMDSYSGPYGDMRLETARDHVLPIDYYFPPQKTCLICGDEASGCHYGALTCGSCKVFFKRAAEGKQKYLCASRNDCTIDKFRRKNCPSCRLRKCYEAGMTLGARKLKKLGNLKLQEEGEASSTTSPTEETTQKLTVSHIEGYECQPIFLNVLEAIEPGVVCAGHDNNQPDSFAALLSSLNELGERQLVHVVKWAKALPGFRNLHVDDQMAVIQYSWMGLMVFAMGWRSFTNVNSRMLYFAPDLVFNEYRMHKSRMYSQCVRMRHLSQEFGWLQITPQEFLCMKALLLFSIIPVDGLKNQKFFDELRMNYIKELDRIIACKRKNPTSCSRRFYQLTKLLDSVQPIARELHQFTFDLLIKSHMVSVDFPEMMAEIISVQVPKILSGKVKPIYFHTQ

[2] = system: LNCaP; experiment: Antiproliferative activity against human LNCAP cells after 3 days; type: functional, cell-based
In short: (§1)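 LNCaP cells seeded at 10,000 per well in RPMI 1640 with 10% charcoal-stripped serum and 1% AAS, then held 3 days at 37 °C. Medium was then replaced with serial compound dilutions, either without DHT (agonism mode) or with DHT (antagonism mode).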

[3] = target: T1, Androgen receptor; experiment: Partial agonist activity at androgen receptor (unknown origin); in short: as §1
[4] = Homo sapiens, LNCaP, 72 h, read-out: IC50

Row | SMILES | Ki [1] | IC50 [2, 4] [µM] | Ki [3] [µM] | IC50 ([2]; lncap)
1 | CNC(=O)c1ccc(N2C(=S)N(c3ccc(C#N)c(C(F)(F)F)c3)C(=O)C23CCOCC3)cc1F | 0.126 µM | 0.54 | – | –
2 | CNC(=O)c1ccc(N2C(=S)N(c3ccc(C#N)c(C(F)(F)F)c3)C(=O)C23CCN(C)CC3)cc1F | – | > 10 | – | –
3 | CNC(=O)c1ccc(N2CC(=O)N(c3ccc(C#N)c(C(F)(F)F)c3)C2=S)cc1F | – | > 10 | – | –
4 | CNC(=O)c1ccc(N2C(=S)N(c3ccc(C#N)c(C(F)(F)F)c3)C(=O)[C@H]2C)cc1F | – | 1.51 | 0.482 | –
5 | CNC(=O)c1ccc(N2C(=S)N(c3ccc(C#N)c(C(F)(F)F)c3)C(=O)C2(C)COC)cc1F (racemic) | 0.068 µM | 0.344 | – | –
6 | CNC(=O)c1ccc(N2C(=S)N(c3ccc(C#N)c(C(F)(F)F)c3)C(=O)C2(C)COCc2ccccc2)cc1F (racemic) | 0.514 µM | 2.3 | – | –
7 | CCOC(=O)CC1(C)C(=O)N(c2ccc(C#N)c(C(F)(F)F)c2)C(=S)N1c1ccc(C(=O)NC)c(F)c1 (racemic) | 0.236 µM | 1.38 | – | –
8 | CNC(=O)c1ccc(N2C(=S)N(c3ccc(C#N)c(C(F)(F)F)c3)C(=O)C2(C)CC(=O)O)cc1F (racemic) | Not Active | – | – | Not Active
9 | CNC(=O)c1ccc(N2C(=S)N(c3ccc(C#N)c(C(F)(F)F)c3)C(=O)C23CCOC3)cc1F (racemic) | 0.0338 µM | 0.196 | – | –
10 | CNC(=O)c1ccc(N2C(=S)N(c3ccc(C#N)c(C(F)(F)F)c3)C(=O)C2C)cc1F (racemic) | – | 0.944 | 0.257 | –
11 | CNC(=O)c1ccc(N2C(=S)N(c3cnc(C#N)c(C(F)(F)F)c3)C(=O)C23CCC3)cc1F [APALUTAMIDE] | – | 0.174 | – | –
12 | CC(O)(CS(=O)(=O)c1ccc(F)cc1)C(=O)Nc1ccc(C#N)c(C(F)(F)F)c1 (stereo unspecified) [BICALUTAMIDE] | – | 0.733 | – | –
13 | CNC(=O)c1ccc(N2C(=S)N(c3ccc(C#N)c(C(F)(F)F)c3)C(=O)C2(C)C)cc1F [ENZALUTAMIDE] | – | 0.127 | – | –
